Measured values from ChEMBL document CHEMBL2021781, “Dual targeting of histone deacetylase and topoisomerase II with novel bifunctional inhibitors” (J Med Chem, 2012).
pIC50: −log10 of the molar value. Values belong to the compound of their own block, whether it stands above or below them. The source made the active and inactive calls. No cut-off for these calls is given here.

How the values were obtained:
[1] = target: T1, Histone deacetylase (Homo sapiens) (UniProt Q13547+O15379+Q9UBN7+Q92769+Q9UQL6+Q8WUI4+Q9BY41+Q96DB2+P56524+Q9UKV0+Q969S8); experiment: Inhibition of HDAC in human DU145 cells assessed as histone H3 hyperacetylation at 0.1 to 0.5 uM after 24 hrs by Western blot analysis; type: cell-based; conditions: DU-145
Summary of the method: (§1)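 DU-145 cells passaged 24 h before dosing, then exposed 24 h to compound in growth medium (final DMSO 0.1%); controls received 0.1% DMSO. Lysed in RIPA with protease inhibitors at 4°C, cleared at 14,000 × g. Protein quantified against BSA, boiled, transferred to nitrocellulose. Probed for acetyl-H3, acetyl-H4 and p21waf1 with actin loading control; read by near-infrared scanning at 700/800 nm.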

[2] = Drug uptake in human DU145 cell perinuclear region at 1 uM after 4 hrs by confocal microscopic analysis; type: ADME, cell-based; conditions: du-145, 4 h
Summary of the method: (§2)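 Cells plated on glass coverslips 24 h ahead, then given fresh media with compound at 1 μM for 4 h. After a PBS wash, coverslips were mounted and intracellular distribution imaged by confocal microscopy, excitation 488 nm. Done in DU-145 cells, with A549 lung tumor cells also examined.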

[3] = Drug uptake in human A549 cell perinuclear region at 1 uM after 4 hrs by confocal microscopic analysis; type: ADME, cell-based; conditions: a549, 4 h; summary of the method: as §2
[4] = target: DNA topoisomerase 2-alpha (Homo sapiens) (UniProt P11388); experiment: Inhibition of topoisomerase 2 in human DU145 cells assessed as stabilization of enzyme-DNA cleavage complex at 90 nM after 30 mins by immunoblot analysis; type: cell-based; conditions: DU-145
[5] = target: T1, Histone deacetylase (Homo sapiens); experiment: Inhibition of HDAC in human DU145 cells assessed as upregulation of p21 expression at IC50 concentration after 4 hrs by Western blot analysis relative to control; type: cell-based; conditions: DU-145
Summary of the method: (§3)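 Lysed in RIPA with protease inhibitors, cleared 14,000 RPM at 4°C. Immunoblotted, probing acetylated versus total tubulin; p21 also checked. Near-infrared detection at 700/800 nm.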

[6] = target: T2, Protein deacetylase HDAC6 (Homo sapiens) (UniProt Q9UBN7); experiment: Inhibition of HDAC6-mediated tubulin acetylation in human DU145 cells at 90 nM after 4 hrs by Western blot analysis; type: cell-based; conditions: DU-145
T2 sequence (whole entry): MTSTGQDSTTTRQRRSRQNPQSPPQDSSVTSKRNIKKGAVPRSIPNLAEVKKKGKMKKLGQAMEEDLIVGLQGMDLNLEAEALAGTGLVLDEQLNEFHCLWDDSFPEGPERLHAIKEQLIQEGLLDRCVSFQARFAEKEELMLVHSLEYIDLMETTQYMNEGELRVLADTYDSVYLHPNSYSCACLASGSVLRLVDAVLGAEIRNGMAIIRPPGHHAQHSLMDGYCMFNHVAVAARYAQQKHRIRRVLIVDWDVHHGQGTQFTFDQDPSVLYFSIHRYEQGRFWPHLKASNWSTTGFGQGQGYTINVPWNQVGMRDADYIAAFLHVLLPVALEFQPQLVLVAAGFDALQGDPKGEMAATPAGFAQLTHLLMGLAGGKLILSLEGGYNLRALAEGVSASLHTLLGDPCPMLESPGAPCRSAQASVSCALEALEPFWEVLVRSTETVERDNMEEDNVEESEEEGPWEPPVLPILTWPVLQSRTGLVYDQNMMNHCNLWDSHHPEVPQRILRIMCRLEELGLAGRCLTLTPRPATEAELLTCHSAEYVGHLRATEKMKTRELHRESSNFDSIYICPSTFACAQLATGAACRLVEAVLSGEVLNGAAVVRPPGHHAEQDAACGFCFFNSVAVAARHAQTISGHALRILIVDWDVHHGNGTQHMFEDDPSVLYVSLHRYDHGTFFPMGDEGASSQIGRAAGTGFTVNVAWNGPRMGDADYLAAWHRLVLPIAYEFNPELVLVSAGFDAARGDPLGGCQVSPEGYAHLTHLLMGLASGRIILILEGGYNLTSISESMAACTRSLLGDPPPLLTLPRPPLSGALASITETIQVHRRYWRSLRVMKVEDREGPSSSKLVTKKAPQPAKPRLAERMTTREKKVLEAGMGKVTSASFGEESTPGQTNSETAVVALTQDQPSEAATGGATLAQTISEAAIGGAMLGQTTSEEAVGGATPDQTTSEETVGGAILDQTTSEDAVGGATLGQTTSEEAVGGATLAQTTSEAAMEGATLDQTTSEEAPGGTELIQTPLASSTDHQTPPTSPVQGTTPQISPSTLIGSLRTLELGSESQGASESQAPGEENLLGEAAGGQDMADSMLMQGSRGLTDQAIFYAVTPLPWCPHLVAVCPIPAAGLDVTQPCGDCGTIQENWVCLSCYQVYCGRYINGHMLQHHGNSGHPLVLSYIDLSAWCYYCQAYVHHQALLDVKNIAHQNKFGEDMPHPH
Summary of the method: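 DU-145 cells passaged 24 h before dosing, then treated 4 h, with no more than 0.1% DMSO including controls. Lysis in RIPA buffer with protease inhibitors, protein quantified against a BSA standard, SDS-PAGE and transfer. Blots probed with rabbit anti-tubulin and mouse anti-acetyl tubulin, read by near-infrared imaging at 700/800 nm.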

[7] = target: DNA topoisomerase 2-alpha (Homo sapiens) (UniProt P11388); experiment: Inhibition of Topoisomerase 2 assessed as kinetoplast DNA decatenation at 50 uM after 10 mins by electrophoretic analysis
[8] = Drug uptake in human A549 cell nucleus at 1 uM after 4 hrs by confocal microscopic analysis; type: ADME, cell-based; conditions: a549, 4 h
Summary of the method: (§4)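 Cells plated on glass coverslips 24 h beforehand, then incubated in fresh medium with compound at 1 μM for 4 h. Washed with PBS, coverslips mounted and imaged by confocal microscopy at 488 nm excitation. DU-145 (prostate carcinoma) shown in main text; A549 lung tumour cells treated likewise.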

[9] = target: DNA topoisomerase 2-alpha (Homo sapiens) (UniProt P11388); experiment: Inhibition of topoisomerase 2 in human DU145 cells assessed as stabilization of enzyme-DNA cleavage complex at 90 nM after 72 hrs by immunoblot analysis; type: cell-based; conditions: DU-145
[10] = target: T1, Histone deacetylase (Homo sapiens); experiment: Inhibition of HDAC in human DU145 cells assessed as upregulation of p21waf1 protein expression at 0.1 uM after 24 hrs by Western blot analysis; type: cell-based; conditions: DU-145; summary of the method: as §1
[11] = Drug uptake in human DU145 cell nucleus at 1 uM after 4 hrs by confocal microscopic analysis; type: ADME, cell-based; conditions: du-145, 4 h; summary of the method: as §4
[12] = target: T1, Histone deacetylase (Homo sapiens); experiment: Inhibition of HDAC in human DU145 cells assessed as histone H4 acetylation after 24 hrs by Western blot analysis; type: cell-based; conditions: DU-145; summary of the method: as §1
MCF7 = experiment: Antiproliferative activity against human MCF7 cells after 72 hrs by MTS assay; type: functional, cell-based; conditions: MCF7, 72 h
[13] = target: T2, Protein deacetylase HDAC6 (Homo sapiens); experiment: Inhibition of HDAC6-mediated tubulin acetylation in human DU145 cells at 500 nM after 4 hrs by Western blot analysis; type: cell-based; conditions: DU-145; summary of the method: as §3
DU-145 = experiment: Antiproliferative activity against human DU145 cells after 72 hrs by MTS assay; type: functional, cell-based; conditions: DU-145, 72 h
Summary of the method: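 DU-145 cells passaged 24 h before dosing and exposed 72 h; compounds from 10 mM DMSO stocks; controls given media with 0.1% DMSO; 37°C, 5% CO2. Viability read by MTS assay, with Trypan Blue staining also used. IC50 from the average of two experiments, each run in triplicate.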

SK-MES-1 = experiment: Antiproliferative activity against human SKMES1 cells after 72 hrs by MTS assay; type: functional, cell-based; conditions: SK-MES-1, 72 h
[14] = target: T1, Histone deacetylase (Homo sapiens); experiment: Inhibition of HDAC in human DU145 cells assessed as upregulation of p21 expression at 5 times IC50 concentration after 4 hrs by Western blot analysis relative to control; type: cell-based; conditions: DU-145; summary of the method: as §3
Histone deacetylase 8 = target: T3, Histone deacetylase 8 (Homo sapiens, UniProt Q9BY41); experiment: Inhibition of HDAC8 in human HeLa cell nuclear extract using Fluor de Lys as substrate after 15 mins by fluorometric analysis
T3 sequence (Q9BY41 whole entry): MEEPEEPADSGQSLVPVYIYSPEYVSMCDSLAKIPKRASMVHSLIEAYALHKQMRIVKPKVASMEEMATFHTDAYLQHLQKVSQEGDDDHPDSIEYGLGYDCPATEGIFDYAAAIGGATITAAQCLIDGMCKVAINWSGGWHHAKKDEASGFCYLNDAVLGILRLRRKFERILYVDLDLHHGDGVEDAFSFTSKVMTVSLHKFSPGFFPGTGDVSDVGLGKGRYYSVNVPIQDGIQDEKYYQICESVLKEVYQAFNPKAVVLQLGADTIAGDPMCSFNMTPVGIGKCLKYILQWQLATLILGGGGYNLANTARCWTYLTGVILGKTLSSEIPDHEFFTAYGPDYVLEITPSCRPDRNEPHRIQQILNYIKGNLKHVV

Histone deacetylase 1 = Histone deacetylase 1 (Homo sapiens, UniProt Q13547); experiment: Inhibition of HDAC1 in human HeLa cell nuclear extract using Fluor de Lys as substrate after 15 mins by fluorometric analysis
[15] = target: T4, Protein deacetylase HDAC6 (Homo sapiens, UniProt Q9UBN7); experiment: Inhibition of HDAC6 in human HeLa cell nuclear extract using Fluor de Lys as substrate after 15 mins by fluorometric analysis
T4 sequence (Q9UBN7 whole entry): T2 sequence (whole entry)

[16] = target: Histone deacetylase (HDAC1 and HDAC2) (Homo sapiens, UniProt Q13547+Q92769); experiment: Inhibition of HDAC1/2 in human HeLa cell nuclear extract using Fluor de Lys as substrate after 15 mins by fluorometric analysis; type: protein assay
[17] = Drug uptake in human DU145 cell vesicle like body at 1 uM after 4 hrs by confocal microscopic analysis; type: ADME, cell-based; conditions: du-145, 4 h; summary of the method: as §4
[18] = target: DNA topoisomerase 2-alpha (Homo sapiens) (UniProt P11388); experiment: Inhibition of topoisomerase 2 in human DU145 cells assessed as stabilization of enzyme-DNA cleavage complex at […] after 30 mins by immunoblot analysis; type: cell-based; conditions: DU-145
[19] = target: DNA topoisomerase 2-alpha (Homo sapiens) (UniProt P11388); experiment: Inhibition of topoisomerase 2 in human DU145 cells assessed as stabilization of enzyme-DNA cleavage complex at […] after 72 hrs by immunoblot analysis; type: cell-based; conditions: DU-145
[20] = target: T2, Protein deacetylase HDAC6 (Homo sapiens); conditions: DU-145, 10 uM
[21] = Drug uptake in human A549 cell vesicle like body at 1 uM after 4 hrs by confocal microscopic analysis; type: ADME, cell-based; conditions: a549, 4 h; summary of the method: as §4

DNA topoisomerase 2-alpha (Homo sapiens), sequence (P11388 whole entry): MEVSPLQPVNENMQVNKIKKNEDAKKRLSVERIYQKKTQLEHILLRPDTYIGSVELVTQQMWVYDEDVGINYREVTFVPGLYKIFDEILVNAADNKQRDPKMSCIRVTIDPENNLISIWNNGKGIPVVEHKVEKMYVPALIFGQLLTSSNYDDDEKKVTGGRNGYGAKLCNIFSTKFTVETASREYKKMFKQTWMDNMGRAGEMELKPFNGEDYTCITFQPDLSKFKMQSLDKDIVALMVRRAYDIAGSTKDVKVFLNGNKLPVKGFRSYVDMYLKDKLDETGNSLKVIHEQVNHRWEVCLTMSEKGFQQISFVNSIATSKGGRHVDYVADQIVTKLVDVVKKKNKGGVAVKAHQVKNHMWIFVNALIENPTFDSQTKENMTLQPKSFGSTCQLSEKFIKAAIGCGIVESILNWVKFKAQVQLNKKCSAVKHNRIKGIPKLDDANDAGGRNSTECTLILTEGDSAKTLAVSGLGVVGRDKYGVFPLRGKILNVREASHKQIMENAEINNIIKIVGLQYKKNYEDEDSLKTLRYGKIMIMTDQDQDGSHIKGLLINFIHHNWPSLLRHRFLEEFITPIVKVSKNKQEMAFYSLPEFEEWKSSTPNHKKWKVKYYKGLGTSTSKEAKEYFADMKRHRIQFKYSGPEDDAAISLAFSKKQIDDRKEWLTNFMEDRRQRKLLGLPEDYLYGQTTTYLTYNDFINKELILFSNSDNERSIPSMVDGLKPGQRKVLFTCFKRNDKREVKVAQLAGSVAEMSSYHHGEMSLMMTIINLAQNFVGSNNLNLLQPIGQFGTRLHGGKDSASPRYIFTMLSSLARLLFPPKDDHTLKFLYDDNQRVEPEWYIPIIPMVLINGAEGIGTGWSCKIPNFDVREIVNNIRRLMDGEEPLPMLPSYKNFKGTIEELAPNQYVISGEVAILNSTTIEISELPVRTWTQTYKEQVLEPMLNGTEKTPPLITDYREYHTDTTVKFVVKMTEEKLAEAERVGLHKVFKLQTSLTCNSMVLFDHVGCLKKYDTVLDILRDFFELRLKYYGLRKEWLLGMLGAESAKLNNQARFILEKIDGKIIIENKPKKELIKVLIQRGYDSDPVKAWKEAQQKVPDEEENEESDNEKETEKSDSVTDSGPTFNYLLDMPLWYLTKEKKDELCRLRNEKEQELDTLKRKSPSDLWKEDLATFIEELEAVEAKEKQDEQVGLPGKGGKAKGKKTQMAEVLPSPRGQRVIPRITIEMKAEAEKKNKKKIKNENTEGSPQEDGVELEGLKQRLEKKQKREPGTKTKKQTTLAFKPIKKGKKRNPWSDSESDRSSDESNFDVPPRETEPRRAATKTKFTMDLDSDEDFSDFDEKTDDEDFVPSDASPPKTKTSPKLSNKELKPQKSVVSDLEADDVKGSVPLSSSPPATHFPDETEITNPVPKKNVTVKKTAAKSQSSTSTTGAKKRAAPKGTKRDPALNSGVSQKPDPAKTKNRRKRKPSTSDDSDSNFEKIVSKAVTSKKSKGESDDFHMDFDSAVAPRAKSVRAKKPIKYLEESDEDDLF
Histone deacetylase 1, sequence (Q13547 whole entry): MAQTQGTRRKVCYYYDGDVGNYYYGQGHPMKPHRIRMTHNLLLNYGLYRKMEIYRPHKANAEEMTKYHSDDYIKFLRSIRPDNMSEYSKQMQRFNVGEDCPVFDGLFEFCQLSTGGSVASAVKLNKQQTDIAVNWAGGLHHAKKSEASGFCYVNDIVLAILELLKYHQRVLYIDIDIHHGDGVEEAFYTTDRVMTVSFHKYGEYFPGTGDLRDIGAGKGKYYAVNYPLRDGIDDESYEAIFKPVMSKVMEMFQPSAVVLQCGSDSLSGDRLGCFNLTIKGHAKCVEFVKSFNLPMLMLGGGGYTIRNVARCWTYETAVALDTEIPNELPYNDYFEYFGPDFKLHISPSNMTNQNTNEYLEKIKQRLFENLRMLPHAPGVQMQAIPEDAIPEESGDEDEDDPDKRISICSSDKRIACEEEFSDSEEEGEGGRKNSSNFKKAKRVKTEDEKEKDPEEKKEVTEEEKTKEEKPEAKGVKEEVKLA

SMILES: COc1cccc2c1C(=O)c1c(O)c3c(c(O)c1C2=O)C[C@@](O)(C(C)=O)C[C@@H]3O[C@H]1C[C@H](N)[C@H](O)[C@H](C)O1 [DAUNORUBICIN]
- inhibition [1]: Active
- Drug uptake [2]: Active
- Drug uptake [3]: Active
- inhibition [4]: Active
- Activity [5]: inactive
- inhibition [6]: inactive
- inhibition [7]: Active
- Drug uptake [8]: Active
- inhibition [9]: Active
- inhibition [10]: inactive
- Drug uptake [11]: Active
- inhibition [12]: Dose-dependent effect
- pIC50 (MCF7): 6.02
- inhibition [13]: Active
- pIC50 (DU-145): 7.05
- pIC50 (SK-MES-1): 6.77
- Activity [14]: inactive

- pIC50 (DU-145): 5.67
SMILES: O=C(CCCCCCC(=O)Nc1ccccc1)NO [VORINOSTAT]

SMILES: COc1cccc2c1C(=O)c1c(O)c3c(c(O)c1C2=O)C[C@@](O)(C(C)=O)C[C@@H]3O[C@H]1C[C@H](NCc2ccc(-c3cn(CCCCCCC(=O)NO)nn3)cc2)[C@H](O)[C@H](C)O1
- pIC50 (Histone deacetylase 8): 6.15
- inhibition [7]: Active
- pIC50 (Histone deacetylase 1): 8.10
- pIC50 [15]: 7.70
- IC50 [16]: 0.9 nM
- pIC50 (MCF7): 4.97
- pIC50 (DU-145): 5.53
- pIC50 (SK-MES-1): 5.48

SMILES: COc1cccc2c1C(=O)c1c(O)c3c(c(O)c1C2=O)C[C@@](O)(C(C)=O)C[C@@H]3O[C@H]1C[C@H](NCc2ccc(-c3cn(CCCCCCCC(=O)NO)nn3)cc2)[C@H](O)[C@H](C)O1
- pIC50 (Histone deacetylase 8): 6.42
- inhibition [7]: Active
- pIC50 (Histone deacetylase 1): 7.96
- pIC50 [15]: 7.72
- IC50 [16]: 4.2 nM
- pIC50 (MCF7): 4.83
- pIC50 (DU-145): 5.69
- pIC50 (SK-MES-1): 5.58

SMILES: COc1cccc2c1C(=O)c1c(O)c3c(c(O)c1C2=O)C[C@@](O)(C(C)=O)C[C@@H]3O[C@H]1C[C@H](NCc2ccc(-c3cn(CCCCCC(=O)NO)nn3)cc2)[C@H](O)[C@H](C)O1
- pIC50 (Histone deacetylase 8): 5.38
- Drug uptake [17]: Active
- Activity [5]: inactive
- inhibition [18]: Active
- inhibition [7]: Active
- inhibition [19]: inactive
- pIC50 [15]: 7.52
- inhibition [20]: Active
- pIC50 (MCF7): 4.87
- pIC50 (DU-145): 5.79
- pIC50 (SK-MES-1): 5.33
- Activity [14]: inactive
- Drug uptake [21]: Active

SMILES: COc1cccc2c1C(=O)c1c(O)c3c(c(O)c1C2=O)C[C@@](O)(C(C)=O)C[C@@H]3O[C@H]1C[C@H](NCc2ccc(-c3cn(CCCCC(=O)NO)nn3)cc2)[C@H](O)[C@H](C)O1
- inhibition [7]: Active
- pIC50 (Histone deacetylase 1): 5.34
- pIC50 [15]: 6.26
- IC50 [16]: 89.9 nM
- pIC50 (MCF7): 4.61
- pIC50 (DU-145): 5.27
- pIC50 (SK-MES-1): 4.82
